# From ChEMBL document CHEMBL1125428, “Development of 2,3-dihydro-6-(3-phenoxypropyl)-2-(2-phenylethyl)-5-benzofuranol (L-670,630) as a potent and orally active inhibitor of 5-lipoxygenase” (J Med Chem, 1992)
# Key:
# [1] = target: Arachidonate 5-lipoxygenase (Homo sapiens); test: Inhibitory activity of LTB4 production in human PMN
# [2] = Peak concentration of drug in rat plasma after oral dosing at 20 mg/kg. Concentration of parent compound was measured before (free) and after (total) beta-glucuronidase treatment; total 3.8 uM; assay type: ADME, organism-based; parameters: dose 20 mg/kg, route oral; conditions: read-out: Plasma level
# [3] = organism: Canis familiaris; test: Effect on methemoglobin formation in canine venous blood containing heparin; assay type: functional, Canis lupus familiaris
# [4] = test system: Rattus norvegicus; test: Percentage inhibition against antigen induced dyspnea in hyperactive inbred rat at a dose of 0.5 mg/kg; assay type: functional; conditions: for inhibition in vivo at 0.5 mg/kg: Rattus norvegicus
# How it was run: (§1)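 Inbred hyperreactive rats, six per group, dosed po 2 h before aerosol ovalbumin challenge, with drug suspension or vehicle (0.4% Methocel/0.5% Tween 80, 10 mL/kg). Methysergide 3 mg/kg iv given 5 min before antigen. Dyspnea duration recorded by pneumotachograph. % inhibition of duration is relative to vehicle controls. Student's t test used; ED50 from linear regression.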
# [5] = target: T1, Polyunsaturated fatty acid 5-lipoxygenase (Rattus norvegicus, UniProt P12527); test: Tested for its inhibitory activity against arachidonic acid in rat 5-lipoxygenase.
# T1 sequence (P12527 whole entry): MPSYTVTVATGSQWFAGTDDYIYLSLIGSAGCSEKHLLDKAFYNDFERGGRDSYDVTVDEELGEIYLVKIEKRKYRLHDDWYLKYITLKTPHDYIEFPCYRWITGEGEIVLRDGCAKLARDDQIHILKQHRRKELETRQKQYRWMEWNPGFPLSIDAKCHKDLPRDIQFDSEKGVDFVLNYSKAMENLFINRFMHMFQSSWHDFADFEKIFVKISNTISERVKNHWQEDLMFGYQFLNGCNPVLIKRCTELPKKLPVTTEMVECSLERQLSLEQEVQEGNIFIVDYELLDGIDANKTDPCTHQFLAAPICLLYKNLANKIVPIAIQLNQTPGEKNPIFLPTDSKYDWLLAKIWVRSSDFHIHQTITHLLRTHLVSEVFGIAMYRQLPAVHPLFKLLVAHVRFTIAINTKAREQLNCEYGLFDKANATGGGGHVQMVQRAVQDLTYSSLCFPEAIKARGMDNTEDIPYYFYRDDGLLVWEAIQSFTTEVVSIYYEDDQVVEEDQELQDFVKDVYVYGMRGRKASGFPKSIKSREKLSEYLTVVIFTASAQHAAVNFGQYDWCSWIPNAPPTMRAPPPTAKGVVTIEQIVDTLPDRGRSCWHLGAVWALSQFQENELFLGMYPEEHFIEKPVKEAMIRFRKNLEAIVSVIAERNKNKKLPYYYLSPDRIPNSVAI
# How it was run: (§2)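 10000g supernatant from rat PMN leukocytes incubated 10 min with [14C]arachidonic acid. 5-Lipoxygenase activity taken as percentage conversion to 5-HETE plus 5,12-diHETEs.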
# [6] = test system: Rattus norvegicus; test: Percentage inhibition against antigen induced dyspnea in hyperactive inbred rat at a dose of 0.05 mg/kg; assay type: functional
# How it was run: as §1
# [7] = organism: Rattus norvegicus; test: Effective dose against antigen induced dyspnea in hyperactive inbred rat at a dose of […]; assay type: functional
# [8] = organism: Rattus norvegicus; test: Percentage inhibition against antigen induced dyspnea in hyperactive inbred rat at a dose of […]; assay type: functional
# [9] = Measure of AUCpo/AUCiv x 100% of the parent compound before (free) and after (total) beta-glucuronidase treatment; total 76%; assay type: ADME, organism-based; conditions: in vivo, po; read-out: Bioavailabiility
# [10] = target: T1, Polyunsaturated fatty acid 5-lipoxygenase; test: The compound was tested for its inhibitory activity against arachidonic acid in rat 5-lipoxygenase
# How it was run: as §2
# [11] = Peak concentration of drug in rat plasma after oral dosing at 20 mg/kg. Concentration of parent compound was measured before (free) and after (total) beta-glucuronidase treatment; total 3.4 uM; assay type: ADME, organism-based; parameters: dose 20 mg/kg, route oral; conditions: read-out: Plasma level
# [12] = Measure of AUCpo/AUCiv x 100% of the parent compound before (free) and after (total) beta-glucuronidase treatment; total 4%; assay type: ADME, organism-based; conditions: in vivo, po; read-out: Bioavailabiility
# [13] = Peak concentration of drug in rat plasma after oral dosing at 20 mg/kg. Concentration of parent compound was measured before (free) and after (total) beta-glucuronidase treatment; total 3.0 uM; assay type: ADME, organism-based; parameters: dose 20 mg/kg, route oral; conditions: read-out: Plasma level
# [14] = Measure of AUCpo/AUCiv x 100% of the parent compound before (free) and after (total) beta-glucuronidase treatment; total 10%; assay type: ADME, organism-based; conditions: in vivo, po; read-out: Bioavailabiility
# [15] = Measure of AUCpo/AUCiv x 100% of the parent compound before (free) and after (total) beta-glucuronidase treatment; total 27%; assay type: ADME, organism-based; conditions: in vivo, po; read-out: Bioavailabiility
# [16] = test system: Rattus norvegicus; test: Effective dose against antigen induced dyspnea in hyperactive inbred rat at a dose of 0.5 mg/kg; assay type: functional
# How it was run: as §1
# [17] = Peak concentration of drug in rat plasma after oral dosing at 20 mg/kg. Concentration of parent compound was measured before (free) and after (total) beta-glucuronidase treatment; total 3.1 uM; assay type: ADME, organism-based; parameters: dose 20 mg/kg, route oral; conditions: read-out: Plasma level
# [18] = Measure of AUCpo/AUCiv x 100% of the parent compound before (free) and after (total) beta-glucuronidase treatment; total 72%; assay type: ADME, organism-based; conditions: in vivo, po; read-out: Bioavailabiility
# [19] = Peak concentration of drug in rat plasma after oral dosing at 20 mg/kg. Concentration of parent compound was measured before (free) and after (total) beta-glucuronidase treatment; total 2.2 uM; assay type: ADME, organism-based; parameters: dose 20 mg/kg, route oral; conditions: read-out: Plasma level
# [20] = test system: Rattus norvegicus; test: Peak concentration of drug in rat plasma after oral dosing at 20 mg/kg. Concentration of parent compound was measured before (free) and after (total) beta-glucuronidase treatment; total 0.7 uM; assay type: functional, organism-based; parameters: dose 20 mg/kg
Compound,IC50 [1] [nM],Formation [3] [%],IC50 [5] [nM],further results
CC1(C)c2cc(O)c(CCCOc3ccccc3)cc2OC1CCc1ccc(Cl)cc1 (stereo not drawn),472,–,–,–
Oc1cc2c(cc1Cc1ccccc1)OC(CCc1ccccc1)C2 (stereo not drawn),18,6,48,Cmax [2]: 1600 nM; inhibition in vivo at 0.5 mg/kg [4]: 53%; inhibition in vivo at 0.05 mg/kg [6]: 44%; ED50 at […] [7]: 0.3 mg/kg; inhibition in vivo at […] ([8]; dose 0.15 mg/kg): 44%; bioavailability [9]: 44%
C=CCc1c(O)ccc2c1CC(CCc1ccccc1)O2 (stereo not drawn),38,18,25,–
CCCc1c(OCCCc2cc3c(cc2O)CC(CCc2ccccc2)O3)ccc(C(C)=O)c1O (stereo not drawn),9,3,53,Inhibition ([4]; 0.5 mg/kg): 50%; inhibition in vivo at 0.5 mg/kg [4]: 50%
CCCc1c(O)c(CCCOc2ccccc2)cc2c1CC(CCc1ccccc1)O2 (stereo not drawn),52,2,–,IC50 [10]: 127 nM
COc1ccc(CC2Oc3ccc(O)cc3C2C)cc1 (stereo not drawn),107,6,–,–
COc1nc2c(SCCCc3cc4c(cc3O)CC(CCc3ccccc3)O4)cccc2cc1C(=O)O (stereo not drawn),37,1,50,Cmax [11]: 1000 nM; inhibition in vivo at 0.5 mg/kg [4]: 69%; inhibition in vivo at 0.05 mg/kg [6]: 55%; ED50 at […] [7]: < 0.05 mg/kg; inhibition in vivo at […] ([8]; dose 0.15 mg/kg): 72%; bioavailability [12]: 3%
C=CCc1cc2c(cc1O)CC(CCc1ccccc1)O2 (stereo not drawn),10,52,17,inhibition in vivo at 0.5 mg/kg [4]: 65%; inhibition in vivo at […] ([8]; dose 1.5 mg/kg): 50%
Oc1cc2c(cc1CCCOc1ccccc1)OCC2,57,–,–,–
Oc1cc2c(cc1CCCSc1ccncc1)OC(CCc1ccccc1)C2 (stereo not drawn),14,6,8,Cmax [13]: 1000 nM; bioavailability [14]: 11%; inhibition in vivo at […] ([8]; dose 1.5 mg/kg): 51%
CCCc1cc2c(cc1O)C(C)(C)C(CCc1ccc(S(C)(=O)=O)cc1)O2 (stereo not drawn),176,–,–,–
Oc1ccc2c(c1)CC(CCc1ccccc1)O2 (stereo not drawn),275,40,–,–
Oc1cc2c(cc1CCCOc1ccccc1)OC(CCc1ccc(Cl)cc1)C2 (stereo not drawn),41,2.8,51,bioavailability [15]: 6%; inhibition in vivo at 0.05 mg/kg [6]: 56%; ED50 [16]: 0.07 mg/kg; Cmax [17]: 300 nM; inhibition in vivo at […] ([8]; dose 0.15 mg/kg): 66%
O=C(O)c1ccc(OCCCc2cc3c(cc2O)CC(CCc2ccccc2)O3)cc1 (stereo not drawn),356,3,44,–
CS(=O)(=O)c1ccc(Cc2cc3c(cc2O)CC(CCc2ccccc2)O3)cc1 (stereo not drawn),190,–,–,–
CCCc1cc2c(cc1O)C(C)C(Cc1ccc(OC)cc1)O2 (stereo not drawn),18,6,–,IC50 [10]: 35 nM
Oc1cc2c(cc1CCCSc1nc3ccccc3s1)OC(CCc1ccccc1)C2 (stereo not drawn),22,1,45,–
CCCc1cc2c(cc1O)C(C)(C)C(CCSc1ccccn1)O2 (stereo not drawn),75,–,44,–
CCCc1c(O)c(CCCOc2ccc(C3N=NN=N3)cc2)cc2c1CC(CCc1ccccc1)O2 (stereo not drawn),107,2,45,bioavailability [18]: 12%; inhibition in vivo at 0.5 mg/kg [4]: 64%; inhibition in vivo at 0.05 mg/kg [6]: 52%; ED50 at […] [7]: 0.03 mg/kg; Cmax [19]: 1600 nM; inhibition in vivo at […] ([8]; dose 0.15 mg/kg): 61%
CCCc1cc2c(cc1O)C(C)(C)C(CCc1ccc(SC)cc1)O2 (stereo not drawn),28,–,92,–
Oc1cc2c(cc1CCCOc1ccc(C3N=NN=N3)cc1)OC(CCc1ccccc1)C2 (stereo not drawn),201,–,–,–
CCCc1cc(Cl)c2c(c1O)C(C)C(Cc1ccc(OC)cc1)O2 (stereo not drawn),235,–,–,–
C=CCc1cc2c(cc1O)C(C)(C)C(Cc1ccc(OC)cc1)O2 (stereo not drawn),49,1,164,inhibition in vivo at […] ([8]; dose 1.5 mg/kg): 68%
C=CCc1cc2c(cc1O)C(C)(C)C(CCc1ccc(OC)cc1)O2 (stereo not drawn),47,2,52,Plasma level [20]: 0 µM; inhibition in vivo at […] ([8]; dose 1.5 mg/kg): 50%
CC1(C)c2cc(O)c(CCCOc3ccccc3)cc2OC1CCc1ccccc1 (stereo not drawn),38,6,40,inhibition in vivo at […] ([8]; dose 1.5 mg/kg): 48%
